In publication PMC6404985 (Cell chemical biology, 2018):
“Also recorded” adds a separate entry of the source.

Experiments:
[1] = system: BAF-mediated transcriptional repression (Bmi1-luciferase reporter cell line); assay: Bmi1-luciferase reporter assay in mouse ESCs; assay type: cell-based; conditions: for activity in the Bmi1 luciferase reporter assays (in words): follow up library
Outline: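 Mouse ESC Bmi1-luciferase reporter line: 10,000 cells per 384-well in ESC medium, 24 h at 37 °C/5% CO2, then compound added by 100 nL pin transfer alongside a positive control. Each concentration in triplicate; DMSO tolerated to 0.5%. After 24 h treatment, equilibrated 10 min at room temperature, SteadyGlo added for 10 min, luminescence read. EC50 derived.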

[2] = system: latent HIV-1; assay: Ex vivo primary CD4+ T cell model of HIV-1 latency; assay type: cell-based; conditions: 24 h treatment
Outline: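 Healthy-donor CD4+ T cells (buffy coat, Ficoll, RosetteSep negative selection) were spin-infected 24 h after isolation with HXB2 Env-pseudotyped pNL4.3.Luc.R-E- (1200 g, 2 h). After 18 h, cells were washed and cultured with 5 µM saquinavir. Three days later, treated 24 h with 30 µM raltegravir present. Luciferase read-out normalized to total protein, expressed as fold over untreated; Bliss score for combinations.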

[3] = system: ARID1A; assay: Biotin pulldown from ESC lysates, ARID1A; assay type: binding, mouse; conditions: 200 µM soluble compound, pulldown with CAM 2–56
Outline: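 Beads incubated 2 h with cell lysates pre-incubated with DMSO or 200 µM soluble competitor. Beads washed once, boiled in SDS loading buffer, and bound proteins detected by immunoblot.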

[4] = system: latent HIV-1; assay: Second ex vivo model of HIV-1 latency; assay type: cell-based; conditions: 24 h
Outline: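 Healthy-donor CD4+ T cells were polarized for 3 days with 10 ng/ml TGF-β, 1 µg/ml α-IL-4 and αCD3/CD28 beads (1:1). Beads removed, then 4 days in 30 IU/ml rIL-2. Spin-infected 90 min at 1200 g, then kept in rIL-2 plus 5 µM saquinavir. Seven days post-infection, treated 24 h with increasing concentrations plus 30 µM raltegravir. Luciferase RLU normalized to total protein.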

[5] = system: human primary CD4+ T cells; assay: T cell activation markers CD25 and CD69; assay type: cell-based; conditions: 24 and 72 hours, two healthy donors
[6] = system: latent HIV-1; assay: Latency reversal in CD4+ T cells from aviremic HIV-1 infected patients; assay type: cell-based
[7] = system: BAF target genes p21 and c-MYC; assay: Biomarker mRNA expression of BAF target genes in CD4+ T cells; assay type: cell-based, human
Outline: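 Human CD4+ T cells, healthy donors: three donors isolated by Ficoll and RosetteSep negative selection, treated in duplicate with 3 µM test compound or DMSO for 16 h. HIV+ patient cells: frozen PBMCs rested overnight, CD4+ enriched twice, rested 6 h, 3 million cells treated with 10 µM compound or DMSO. TRIreagent RNA, random-primed cDNA; p21 and c-MYC mRNA vs control; Student's t test.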

[8] = system: nucleosome occupancy at the HIV-1 5'-LTR; assay: FAIRE assay in J-Lat 11.1; assay type: cell-based; conditions: J-Lat 11.1, overnight treatment
[9] = system: wild type ESCs; assay: Viability of wild type ESCs; assay type: cell-based, mouse; conditions: up to 30 µM, 72 h
Outline: (§1)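 2000 cells/well in 384-well plates, pre-incubated 24 h at 37 °C, 5% CO2. Compound added by pin transfer; mitoxantrone (10 µM final) as cytotoxic positive control. Incubated 72 h, equilibrated 15 min to room temperature. CellTiter-Glo diluted 1:1 with PBS (pH 7.4) added, luminescence read. Run at eight doses as a viability counter-screen.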

[10] = system: HepG2 cells; assay: Viability assay HepG2; assay type: cell-based, human; conditions: 72 h
Outline: as §1

[11] = system: HEK293T cells; assay: Viability assay HEK293T; assay type: cell-based, human; conditions: 72 h
Outline: as §1

[12] = system: A549 cells; assay: Viability assay A549; assay type: cell-based, human; conditions: 72 h
Outline: as §1

[13] = system: latent HIV-1 provirus in J-Lat cells; assay: J-Lat T-cell line models of HIV-1 latency; assay type: cell-based; conditions: 48 h; higher concentrations than in primary cells
[14] = system: BAF target genes (Bmi1, Ring1, Fgf4); conditions: 30 µM, 18 h
[15] = system: latent HIV-1; assay: HIV latency reversal activity of the thiophene hit; assay type: cell-based
[16] = CD4+ T cells of three patients, 10 µM

For `CCC(CC)Nc1c(Nc2ccc3c(c2)C(=O)N(C)C[C@H](OC)[C@@H](C)CN(Cc2ccc(-c4ccccn4)cc2)[C@@H](C)CO3)c(=O)c1=O` [BRD-K04244835], the “activity in the Bmi1 luciferase reporter assays (in words)” value (from here on “activity … (in words)”) [1] was “low/no activity”.

In the case of `CO[C@H]1CN(C)C(=O)c2cc(NC(=O)NC(C)C)ccc2OC[C@H](C)N(Cc2ccccc2)C[C@@H]1C` [BRD-K13648511], the “activity … (in words)” value [1] is reported as “low/no activity”.

In the case of `CO[C@H]1CN(C)C(=O)c2cc(NC(=O)NC(C)C)ccc2OC[C@H](C)N(Cc2ccc(-c3cccnc3)cc2)C[C@@H]1C` [BRD-K17257309], the “activity … (in words)” value [1] is reported as “moderate activity”.

In the case of `CO[C@H]1CN(C)C(=O)c2cc(N)ccc2OC[C@H](C)N(Cc2ccc(-c3ccccn3)cc2)C[C@@H]1C` [BRD-K25923209], the “activity … (in words)” value [1] is reported as “high activity”, the “transcription of latent HIV-1 in ex vivo infected primary CD4+ T cells” value (from here on “transcription”) [2] is reported as “triggered HIV transcription” and the “ARID1A enrichment upon preincubation of lysates with soluble competitor” value [3] is reported as “complete reduction”.

In the case of `CO[C@H]1CN(C)C(=O)c2cc(NC(=O)OC(C)C)ccc2OC[C@H](C)N(Cc2ccc(-c3ccccn3)cc2)C[C@@H]1C` [BRD-K80443127], the “activity … (in words)” value [1] is reported as “high activity”, the “transcription” value [2] is reported as “slightly higher activity at low concentrations; also recorded: triggered HIV transcription” and the “activation in second ex vivo model of HIV-1 latency” value [4] is reported as “activation was confirmed”. The “effect on CD25 and CD69 expression (T cell activation)” value [5] was “no effect”, the “potentiation of prostratin activity” value ([6]; all three patients) was “significant potentiation” and the “cell associated HIV mRNA after ex vivo treatment alone” value ([6]; in one patient) was “significant increase”. For the same compound, the “POL copies when co-treated with prostratin” value ([6]; patient 2 and 3, 10 µM with 200 nM prostratin, 24 h) was “significant increase”, the “cell associated HIV-1 POL after treatment alone” value ([6]; patient 2 and 3, 10 µM, 24 h) was “did not result in a significant increase” and the “differential expression of c-MYC and p21” value ([7]; CD4+ T cells of healthy donors, 3 µM, 16 hours) was “consistent with BAF inhibition”. For the same compound, the C-MYC transcripts levels [7, 16] was “significant decrease”, the p21 transcripts levels [7, 16] was “significant decrease” and the “chromatin accessibility at the Nuc-1 position of the 5' LTR” value [8] was “increased chromatin accessibility”.

`CO[C@H]1CN(C)C(=O)c2cc(NC(=O)NC(C)C)ccc2OC[C@H](C)N(Cc2ccc(-c3ccccn3)cc2)C[C@@H]1C` [BRD-K98645985] was tested, and the “activity … (in words)” value [1] was “high activity”, the EC50 ([1]; read-out: EC50 in the luciferase assay, 24 h compound treatment, re-evaluation of hit) was roughly 2.37 µM and the “toxicity to ESCs” value [9] was “no toxicity”. The “toxicity to HepG2 cells” value [10] was “no toxicity”, the “toxicity to HEK293T cells” value [11] was “no toxicity” and the “toxicity to A549 cells” value [12] was “no toxicity”. The “transcription” value [2] was “triggered HIV transcription”, the “latency reversal in J-Lat cells” value [13] was “concentration dependent latency reversal” and the “fold decrease in Fgf4” value [14] was 3.3 fold. For the same compound, the “fold increase in Bmi1” value [14] was 5 fold and the “fold increase in Ring1” value [14] was 2.6 fold.

For `C=CCNc1nc(NCc2cccc(OC)c2)c2sc(-c3ccccc3)cc2n1` [MLS003122856], the “HIV latency reversal activity” value [15] was “only moderate HIV latency reversal activity”.
